High-throughput results from PubChem BioAssay.
MEKK2mut PB1 HTS = signal of MEK5 binding to mutant human MEKK2 PB1 domain; 0.35% of 290,000 active; bead flow cytometry, Alexa488-MEK5 binding to MEKK2 mutant; percent response, % at 10 µM; in the data active = percent response above about 24%, passing the limit was not always enough
T cruzi repl = blocks replication of Trypanosoma cruzi | T. cruzi beta-gal in NIH3T3, luminescence, 90 h | inhibition, % (no concentration beside the values) | AID 1885 | 1.4% of 300,000 active;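 active = mean inhibition across valid replicates above about 55%, limit read from the data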;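 also: signal also drops with host cell toxicity which is not excluded here; 0% = plate median of DMSO wells and 100% = zero luminescence signal; higher percent means less beta-gal luminescence so fewer parasites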
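Material: NIH/3T3 host cells with β-galactosidase reporter T. cruzi; Input: 5,000 host fibroblasts per well; Medium: DMEM, 2% fetal bovine serum; Compound: 50 nL DMSO compound solution per well; Schedule: 3 h host attachment, then at least 90 h co-culture; Detection: luminescent β-galactosidase signal after 60 min lysis.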
HCV NS3 hel inh = inhibitors of Hepatitis C virus NS3 helicase. NS3 helicase DNA unwinding, Cy5 molecular beacon fluorescence. inhibition, % at 10.9 µM. 0.56% of 290,000 active. AID 1800;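 active = inhibition above the mean of all tested compounds plus 3 SD, set per campaign, cut at about 35% in these data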;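 also: 0% = DMSO wells and 100% = thioflavine S control wells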
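Control set: DMSO versus 110 µM thioflavine S; Material: NS3 helicase fragment of HCV; Measured by: Cy5 fluorescence at 0 and 60 min, beacon hairpin quenching; Read-out basis: percent inhibition from t60/t0 fluorescence ratio; Times: reaction time 60 min, 25 °C; Repeats: single replicate; Compound dosing: single dose, 10.9 µM nominal final, DMSO 0.8% final.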
FID counter = displaces DNA intercalator in HCV helicase counter-screen; DNA fluorescent intercalator displacement, fluorescence; inhibition, % at 7.9 µM; 0.17% of 290,000 active; AID 1845; in the data active = inhibition above about 37%;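 also: 0% = vehicle and 100% = reference compound; higher means more ethidium bromide displaced from hairpin DNA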
MEKK2wt PB1 HTS = raises or lowers MEK5 binding to wildtype human MEKK2 PB1 domain. Q9Y2U5. bead flow cytometry, Alexa488-MEK5 binding to MEKK2 WT; actives lie on both sides. binding response (% of control), % at 10 µM. 1.1% of 290,000 active. AID 1531; in the data active = binding response below about 67% or above about 130%
MEKK3 PB1 HTS = modulators (inhibitors or enhancers) of MEK5 binding to human MEKK3 PB1 domain; bead-based flow cytometry, Alexa488-MEK5 binding to MEKK3; actives lie on both sides; 0 = blocked by unlabeled MEK5, 100 = vehicle; Q99759; 1.4% of 290,000 active; binding response (% of control), % at 10 µM;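 active = binding response more than 3 SD above or below the average of its plate-row segment, actives on both sides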;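 also: Alexa488 bead fluorescence after subtracting the streptavidin-only scavenger bead signal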
Target sequence (Q99759 whole entry, looked up, the tested form may be a part): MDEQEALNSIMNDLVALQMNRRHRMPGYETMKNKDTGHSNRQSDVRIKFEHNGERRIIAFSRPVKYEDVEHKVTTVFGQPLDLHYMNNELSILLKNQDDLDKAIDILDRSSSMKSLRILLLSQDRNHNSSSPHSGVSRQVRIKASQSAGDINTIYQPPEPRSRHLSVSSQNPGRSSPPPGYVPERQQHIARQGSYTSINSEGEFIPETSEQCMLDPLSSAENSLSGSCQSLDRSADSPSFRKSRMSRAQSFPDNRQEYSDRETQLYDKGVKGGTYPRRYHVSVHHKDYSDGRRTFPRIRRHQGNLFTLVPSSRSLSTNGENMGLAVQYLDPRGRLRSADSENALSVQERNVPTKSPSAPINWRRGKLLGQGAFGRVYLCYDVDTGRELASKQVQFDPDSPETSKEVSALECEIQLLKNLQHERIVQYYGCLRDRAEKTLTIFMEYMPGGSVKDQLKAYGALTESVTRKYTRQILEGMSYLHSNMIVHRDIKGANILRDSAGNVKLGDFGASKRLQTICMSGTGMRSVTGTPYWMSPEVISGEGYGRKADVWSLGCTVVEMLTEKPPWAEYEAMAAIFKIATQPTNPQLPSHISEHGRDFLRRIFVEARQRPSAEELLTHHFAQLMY
* = called active by the depositor; / = no result given; ! = repeats disagree. This is a sample that favours compounds with a hit; in the whole collection about 4.1% have one here.

SMILES	MEKK2mut PB1 HTS	T cruzi repl	HCV NS3 hel inh	FID counter	MEKK2wt PB1 HTS	MEKK3 PB1 HTS
Cc1c(Cl)cccc1NC(=O)c1nc(C)n(-c2cc(OC(C)C)c(Cl)cc2Cl)n1	-5	56*	-15	-23	86	86
CCN(CC)c1ccc(/C=N/NC(=O)c2cccc(S(=O)(=O)N3CCOCC3)c2)c(O)c1	6	65*	3	-8	111	109
CCCCCn1c(N2CCC(Cc3ccccc3)CC2)nc2c1c(=O)[nH]c(=O)n2C	2	57*	-4	-15	92	100
CCN(Cc1ccncc1)C(=O)CSc1ccc2ccccc2c1	1	16	-3	-18	95	100
CC(NC(=O)CCCc1ccccc1)c1ccncc1 (stereo unspecified)	2	4	2	-7	100	101
Cc1ccc(SCCN2CCN(Cc3ccccc3)CC2)cc1	3	73*	-11	22	112	104
Cc1[nH]n(-c2ccccc2)c(=O)c1/C=N/Nc1nncc(-c2ccccc2)n1	1	70*	3	-11	100	101
CC(C)NCC(O)COc1ccc(Br)cc1 (stereo unspecified)	-1	8	-11	5	103	101
O=C(c1ccc([N+](=O)[O-])s1)N1CCc2ccccc2C1	4	84*	0	4	101	103
COc1ccc(NC(=O)Nc2c(C)n(C)n(-c3ccccc3)c2=O)c(OC)c1	5	0	-5	-7	108	101
OCCCNc1c2ccccc2nc2ccccc12	5	70*	22	45*	106	103
CCOC(=O)c1sc(NC(=O)CN2C(=O)NC3(CC(C)CC(C)(C)C3)C2=O)cc1C (stereo unspecified)	/	59*	/	/	/	/
Cc1cc(C)c(OCCN(C)Cc2ccccc2)c(Br)c1	7	57*	3	3	113	101
O=C(CCl)N1N=C(c2cccs2)CC1c1ccco1 (stereo unspecified)	0	83*	3	0	97	96
CC(=O)N(CCCN(C)C)CCC(C)CCC=C(C)C (stereo unspecified)	7	65*	7	14	104	108
COc1ccc(CCNC(=O)c2cc3c(=O)n4ccccc4nc3n(C3CCCCC3)c2=N)cc1OC	5	47	-14	16	109	103
O=C1C2C(c3ccccc3)C=CC(c3ccccc3)C2C(=O)N1c1ccccn1 (stereo unspecified)	-1	-6	7	-40	99	98
CN(C)c1ccc(/C=N/N=C(N)N)cc1[N+](=O)[O-]	-1	78*	-5	20	108	104
COc1ccc(C(=O)CSc2nnc3ccc(-c4ccccn4)nn23)cc1	-27	-11	-9	-5	62	64
CCN(CC)CCNC(=O)c1ccc(NC(=O)/C=C/c2ccc3ccccc3n2)cc1	11	24	-33	20	0.0*	87
O=C(CN1CCN(Cc2ccccc2Cl)CC1)N/N=C/c1ccco1	-19	-11	-8	-9	92	86
CCCOCc1ccc(O)c2ncccc12	-1	57*	4	-6	92	97
FC(F)(F)c1ccc(-c2noc(CN3CCCN(C4CCCCC4)CC3)n2)cc1	22	37	-5	10	133	97
Cc1cc(=O)oc2c(C)c(OC(C)C(=O)NC(Cc3c[nH]c4ccc(O)cc34)C(=O)O)ccc12 (stereo unspecified)	-2	-6	16	-18	98	97
CCCCC(=O)N1C/C=C\C(c2ccc(OC)cc2)N(Cc2ccc(F)cc2)C(=O)[C@H]1Cc1ccccc1 (stereo partly specified)	1	64*	/	/	128	112
Cc1c(C(=O)NCC2COc3ccccc3O2)oc2ccc(S(=O)(=O)N(C)C3CCCCC3)cc12 (stereo unspecified)	7	75*	4	-1	106	111
